# Measured values as given in PMC6923798 (Bioorganic chemistry, 2018).
# Columns and labels:
# [1] = tested on: CCRF-CEM; assay: NCI in vitro five dose anticancer assay; format: cell-based, human; conditions: 48 h
# [2] = tested on: MOLT-4; assay: NCI in vitro five dose anticancer assay; format: cell-based, human
# [3] = tested on: RPMI-8226; assay: NCI in vitro five dose anticancer assay; format: cell-based, human
# [4] = tested on: NCI-H226; assay: NCI in vitro five dose anticancer assay; format: cell-based, human
# [5] = tested on: NCI-H23; assay: NCI in vitro five dose anticancer assay; format: cell-based, human
# [6] = tested on: NCI-H322M; assay: NCI in vitro five dose anticancer assay; format: cell-based, human; conditions: 48 h
# [7] = tested on: NCI-H522; assay: NCI in vitro five dose anticancer assay; format: cell-based, human
# [8] = tested on: HT29; assay: NCI in vitro five dose anticancer assay; format: cell-based, human
# [9] = tested on: SW-620; assay: NCI in vitro five dose anticancer assay; format: cell-based, human
# [10] = tested on: SNB-19; assay: NCI in vitro five dose anticancer assay; format: cell-based, human
# [11] = tested on: SNB-75; assay: NCI in vitro five dose anticancer assay; format: cell-based, human
# [12] = tested on: U251; assay: NCI in vitro five dose anticancer assay; format: cell-based, human
# [13] = tested on: DU-145; assay: NCI in vitro five dose anticancer assay; format: cell-based, human
# [14] = tested on: MALME-3M; assay: NCI in vitro five dose anticancer assay; format: cell-based, human; conditions: 48 h
# [15] = tested on: M14; assay: NCI in vitro five dose anticancer assay; format: cell-based, human
# [16] = tested on: MDA-MB-435; assay: NCI in vitro five dose anticancer assay; format: cell-based, human
# [17] = tested on: SK-MEL-28; assay: NCI in vitro five dose anticancer assay; format: cell-based, human
# [18] = tested on: IGROV1; assay: NCI in vitro five dose anticancer assay; format: cell-based, human
# [19] = tested on: OVCAR-3; assay: NCI in vitro five dose anticancer assay; format: cell-based, human
# [20] = tested on: OVCAR-5; assay: NCI in vitro five dose anticancer assay; format: cell-based, human
# [21] = tested on: OVCAR-8; assay: NCI in vitro five dose anticancer assay; format: cell-based, human
# [22] = tested on: NCI/ADR-RES; assay: NCI in vitro five dose anticancer assay; format: cell-based, human; conditions: 48 h
# [23] = tested on: SK-OV-3; assay: NCI in vitro five dose anticancer assay; format: cell-based, human
# [24] = tested on: 786–0; assay: NCI in vitro five dose anticancer assay; format: cell-based, human
# [25] = tested on: A498; assay: NCI in vitro five dose anticancer assay; format: cell-based, human
# [26] = tested on: TK-10; assay: NCI in vitro five dose anticancer assay; format: cell-based, human
# [27] = tested on: UO-31; assay: NCI in vitro five dose anticancer assay; format: cell-based, human
# [28] = tested on: MCF7; assay: NCI in vitro five dose anticancer assay; format: cell-based, human
# [29] = tested on: T-47D; assay: NCI in vitro five dose anticancer assay; format: cell-based, human; conditions: 48 h
# [30] = tested on: MDA-MB-468; assay: NCI in vitro five dose anticancer assay; format: cell-based, human
# [31] = tested on: full NCI panel of 60 cell lines; assay: NCI in vitro one dose anticancer assay; format: cell-based, human; conditions: 48 h
# Method in brief: (§1)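 NCI protocol. Test compound added once at 10−5 M to ~60 human tumour lines from nine subpanels. Incubated 48 h at 37 °C, 5% CO2, 95% air, 100% relative humidity. Endpoint by sulforhodamine B protein staining with spectrophotometric absorbance. Growth of treated cells reported as percent of untreated cells.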
# [32] = tested on: RPMI-8226 cell line; assay: NCI in vitro one dose anticancer assay; format: cell-based; conditions: Homo sapiens, RPMI-8226, 48 h, read-out: % growth inhibition
# Method in brief: as §1
# [33] = tested on: KG-1a; assay: MTT anti-proliferative assay; format: cell-based, human; conditions: Homo sapiens, KG-1a, 24 h, read-out: IC50 ± SD, KG-1a
# [34] = tested on: Jurkat; assay: MTT anti-proliferative assay; format: cell-based, human; conditions: Homo sapiens, Jurkat, 24 h, read-out: IC50 ± SD, Jurkat
compound,measurement,setting,value
"COc1ccc(C=CC(=O)c2ccc(NC(=O)CSc3nnc(-c4cc(OC)c(OC)c(OC)c4)o3)cc2)cc1 [Compound 8v, N-(4-(3-(4-Methoxyphenyl)acryloyl)phenyl)-2-((5-(3,4,5-trimethoxy-phenyl)-1,3,4-oxadiazol-2-yl)thio)acetamide]",GI50,[1]; Homo sapiens,1840 nM
same,TGI,"[1]; Leukemia, five dose, SRB",4560 nM
same,GI50,"[2]; Homo sapiens, MOLT-4, 48 h",2050 nM
same,TGI,"[2]; MOLT-4, Leukemia, five dose, 48 h, SRB",5270 nM
same,GI50,"[3]; Homo sapiens, RPMI-8226, 48 h",1730 nM
same,TGI,"[3]; RPMI-8226, Leukemia, five dose, 48 h, SRB",4310 nM
same,GI50,"[4]; Homo sapiens, NCI-H226, 48 h",2670 nM
same,TGI,"[4]; NCI-H226, Non-Small Cell Lung Cancer, five dose, 48 h, SRB",5690 nM
same,GI50,"[5]; Homo sapiens, NCI-H23, 48 h",1880 nM
same,TGI,"[5]; NCI-H23, Non-Small Cell Lung Cancer, five dose, 48 h, SRB",3970 nM
same,GI50,[6]; Homo sapiens,1590 nM
same,TGI,"[6]; Non-Small Cell Lung Cancer, five dose, SRB",2980 nM
same,GI50,"[7]; Homo sapiens, NCI-H522, 48 h",1550 nM
same,TGI,"[7]; NCI-H522, Non-Small Cell Lung Cancer, five dose, 48 h, SRB",3210 nM
same,TGI,"[8]; HT29, Colon Cancer, five dose, 48 h, SRB",3620 nM
same,GI50,"[8]; Homo sapiens, HT-29, 48 h",1830 nM
same,GI50,"[9]; Homo sapiens, SW-620, 48 h",1860 nM
same,TGI,"[9]; SW-620, Colon Cancer, five dose, 48 h, SRB",3600 nM
same,GI50,"[10]; Homo sapiens, SNB-19, 48 h",1780 nM
same,TGI,"[10]; SNB-19, CNS cancer, five dose, 48 h, SRB",3560 nM
same,GI50,"[11]; Homo sapiens, SNB-75, 48 h",1470 nM
same,TGI,"[11]; SNB-75, CNS cancer, five dose, 48 h, SRB",3150 nM
same,GI50,"[12]; Homo sapiens, U-251, 48 h",1680 nM
same,TGI,"[12]; U251, CNS cancer, five dose, 48 h, SRB",3180 nM
same,TGI,"[13]; DU-145, Prostate Cancer, five dose, 48 h, SRB",3210 nM
same,GI50,"[13]; Homo sapiens, DU-145, 48 h",1750 nM
same,GI50,"[14]; Homo sapiens, Malme-3M",1680 nM
same,TGI,"[14]; MALME-3M, Melanoma, five dose, SRB",3450 nM
same,GI50,"[15]; Homo sapiens, M14, 48 h",1600 nM
same,TGI,"[15]; M14, Melanoma, five dose, 48 h, SRB",3300 nM
same,GI50,"[16]; Homo sapiens, MDA-MB-435, 48 h",1700 nM
same,TGI,"[16]; MDA-MB-435, Melanoma, five dose, 48 h, SRB",3400 nM
same,GI50,"[17]; Homo sapiens, SK-MEL-28, 48 h",1740 nM
same,TGI,"[17]; SK-MEL-28, Melanoma, five dose, 48 h, SRB",3400 nM
same,GI50,"[18]; Homo sapiens, IGROV-1, 48 h",1540 nM
same,TGI,"[18]; IGROV1, Ovarian Cancer, five dose, 48 h, SRB",3750 nM
same,GI50,"[19]; Homo sapiens, OVCAR-3, 48 h",1780 nM
same,TGI,"[19]; OVCAR-3, Ovarian Cancer, five dose, 48 h, SRB",3380 nM
same,GI50,"[20]; Homo sapiens, OVCAR-5, 48 h",1720 nM
same,TGI,"[20]; OVCAR-5, Ovarian Cancer, five dose, 48 h, SRB",3300 nM
same,GI50,"[21]; Homo sapiens, OVCAR-8, 48 h",2320 nM
same,TGI,"[21]; OVCAR-8, Ovarian Cancer, five dose, 48 h, SRB",5730 nM
same,GI50,[22]; Homo sapiens,2420 nM
same,TGI,"[22]; Ovarian Cancer, five dose, SRB",7030 nM
same,GI50,"[23]; Homo sapiens, SK-OV-3, 48 h",2420 nM
same,TGI,"[23]; SK-OV-3, Ovarian Cancer, five dose, 48 h, SRB",5680 nM
same,TGI,"[24]; 786–0, Renal Cancer, five dose, 48 h, SRB",3360 nM
same,GI50,"[24]; Homo sapiens, 786-0, 48 h",1700 nM
same,TGI,"[25]; A498, Renal Cancer, five dose, 48 h, SRB",23600 nM
same,GI50,"[25]; Homo sapiens, A498, 48 h",11000 nM
same,GI50,"[26]; Homo sapiens, TK-10, 48 h",1520 nM
same,TGI,"[26]; TK-10, Renal Cancer, five dose, 48 h, SRB",3030 nM
same,GI50,"[27]; Homo sapiens, UO-31, 48 h",1460 nM
same,TGI,"[27]; UO-31, Renal Cancer, five dose, 48 h, SRB",2970 nM
same,GI50,"[28]; Homo sapiens, MCF7, 48 h",1270 nM
same,TGI,"[28]; MCF7, Breast cancer, five dose, 48 h, SRB",3680 nM
same,GI50,"[29]; Homo sapiens, T47D",2050 nM
same,TGI,"[29]; T-47D, Breast cancer, five dose, SRB",5080 nM
same,GI50,"[30]; Homo sapiens, MDA-MB-468, 48 h",2100 nM
same,TGI,"[30]; MDA-MB-468, Breast cancer, five dose, 48 h, SRB",5020 nM
same,number of cell lines with complete cell death,"[31]; 10 μM, SRB",45
same,inhibition at 10 µM,"[31]; Homo sapiens, 60 cell, read-out: Mean growth inhibition %",132%
same,inhibition at 10 µM,[32],31.3 to 144%
same,IC50,[33],3450 ± 250 nM
same,IC50,[34],2360 ± 470 nM
